From ChEMBL document CHEMBL3286113, “New potent antibacterial oxazolidinone (MRX-I) with an improved class safety profile” (J Med Chem, 2014)
≈ marks a conversion by molar mass, not a printed value.

How the values were obtained:
Assay type in all cases: functional
Staphylococcus aureus [1] = assay: Antibacterial activity against Staphylococcus aureus
Staphylococcus aureus [2] = assay: Antibacterial activity against Staphylococcus aureus in po dosed mouse septicemia model
Staphylococcus aureus [3] = assay: Antibacterial activity against methicillin-resistant Staphylococcus aureus SAU1009
Method in brief: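 MIC against MRSA strain SAU1009.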

Q: Which MIC (Staphylococcus aureus [1]) does the source give for `CC(=O)NC[C@H]1CN(c2ccc(C(C)=O)cc2F)C(=O)O1` here?
A: 32 µg/mL (≈ 109 µM)

Q: `CC(=O)NC[C@H]1CN(c2cc(F)c(N3C=CC(=O)CC3)c(F)c2F)C(=O)O1` was tested. Which ED50 (Staphylococcus aureus [2]) did it give?
A: > 20 mg/kg

Q: And the MIC (Staphylococcus aureus [3])?
A: 2 µg/mL (≈ 5.22 µM)
